Source: ChEMBL document CHEMBL1157573, “BRAF inhibitors based on an imidazo[4,5]pyridin-2-one scaffold and a meta substituted middle ring” (J Med Chem, 2010)

Experiments:
[1] = target: T1, Serine/threonine-protein kinase B-raf (Homo sapiens, UniProt P15056, V600E); experiment: Inhibition of human BRAF V600E mutant expressed in Sf9 cells
[2] = target: T1, Serine/threonine-protein kinase B-raf; experiment: Inhibition of BRAF V600E mutant-mediated ERK phosphorylation in human WM266.4 cells; assay type: cell-based
[3] = Antiproliferative activity against human WM266.4 cells after 6 days by SRB assay; assay type: functional; details: WM 266-4, 144 h
Method in brief: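 SRB cell proliferation assay on WM266.4 melanoma cells, which carry mutant BRAF. Growth inhibition is reported as GI50.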

[4] = Antiproliferative activity against human WM1361 cells after 5 days by SRB assay; details: WM1361, 120 h
[5] = Antiproliferative activity against human WM266.4 cells after 5 days by SRB assay; details: WM 266-4, 120 h

T1 sequence (P15056 2-766 V600E limits assumed): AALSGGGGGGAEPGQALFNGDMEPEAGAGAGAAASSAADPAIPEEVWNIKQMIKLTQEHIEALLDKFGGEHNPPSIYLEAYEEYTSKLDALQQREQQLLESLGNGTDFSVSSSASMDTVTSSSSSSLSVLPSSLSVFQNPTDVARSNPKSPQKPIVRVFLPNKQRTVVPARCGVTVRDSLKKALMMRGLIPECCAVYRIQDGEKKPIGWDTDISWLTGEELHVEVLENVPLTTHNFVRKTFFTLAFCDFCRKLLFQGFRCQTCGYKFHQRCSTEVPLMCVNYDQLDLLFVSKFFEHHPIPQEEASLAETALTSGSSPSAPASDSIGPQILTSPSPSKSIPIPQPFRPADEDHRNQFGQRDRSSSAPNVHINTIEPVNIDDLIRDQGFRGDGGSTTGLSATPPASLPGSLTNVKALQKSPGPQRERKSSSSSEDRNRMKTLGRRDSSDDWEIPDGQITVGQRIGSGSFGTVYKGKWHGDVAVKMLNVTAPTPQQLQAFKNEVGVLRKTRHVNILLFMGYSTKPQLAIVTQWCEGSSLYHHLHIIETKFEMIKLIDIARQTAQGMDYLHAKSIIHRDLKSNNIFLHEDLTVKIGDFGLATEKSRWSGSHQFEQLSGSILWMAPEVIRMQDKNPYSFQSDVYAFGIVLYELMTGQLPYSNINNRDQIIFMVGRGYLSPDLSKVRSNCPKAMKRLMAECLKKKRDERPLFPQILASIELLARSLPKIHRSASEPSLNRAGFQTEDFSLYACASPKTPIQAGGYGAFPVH

Row | Compound | IC50 [1] | IC50 [2] | GI50 [3] | GI50 [4] | GI50 [5]
1 | O=C(Nc1cc(Oc2ccnc3[nH]c(=O)[nH]c23)c(F)cc1F)c1cccc(OC(F)(F)F)c1 | 0.01 µM | 6.9 µM | 4.6 µM |  | 
2 | O=C(Nc1cc(Cl)cc(Oc2ccnc3[nH]c(=O)[nH]c23)c1)c1cccc(OC(F)(F)F)c1 | 0.033 µM | 11.3 µM | 1.9 µM |  | 
3 | O=C(Nc1cccc(Oc2ccnc3[nH]c(=O)[nH]c23)c1)Nc1ccc(Cl)c(C(F)(F)F)c1 | 0.015 µM | 10.7 µM | 4.2 µM |  | 
4 | O=C(Nc1cccc(Oc2ccnc3[nH]c(=O)[nH]c23)c1)c1cccc(N2CCCCC2)c1 | 0.047 µM | 15.4 µM | 9.6 µM |  | 
5 | CC(C)(C)c1cccc(C(=O)Nc2cccc(Oc3ccnc4[nH]c(=O)[nH]c34)c2)c1 | 0.017 µM | 3.5 µM | 1.83 µM |  | 
6 | CNC(=O)c1cc(Oc2ccc(NC(=O)Nc3ccc(Cl)c(C(F)(F)F)c3)cc2)ccn1 [SORAFENIB] |  |  |  | 4.34 µM | 4.93 µM

The next lines start with results.

Row | IC50 [1] | IC50 [2] | Compound | GI50 [3] | GI50 [4] | GI50 [5]
7 | 0.043 µM | 15 µM | O=C(Nc1cccc(Oc2ccnc3[nH]c(=O)[nH]c23)c1)c1cc(OC(F)(F)F)ccc1F | 1.2 µM |  | 
8 | 0.023 µM | 5.7 µM | O=C(Nc1cccc(Oc2ccnc3[nH]c(=O)[nH]c23)c1)c1cccc(OC(F)(F)C(F)F)c1 | 0.841 µM |  | 
9 | 0.015 µM | 6.7 µM | O=C(Nc1cccc(Oc2ccnc3[nH]c(=O)[nH]c23)c1)c1cccc(OC(F)(F)F)c1F | 0.57 µM |  | 
10 | 0.014 µM | 7.56 µM | O=C(Nc1cccc(Oc2ccnc3[nH]c(=O)[nH]c23)c1)c1cccc(OC(F)(F)F)c1 | 1 µM |  | 
11 | 0.033 µM | 16 µM | O=C(Nc1cc(F)cc(Oc2ccnc3[nH]c(=O)[nH]c23)c1)c1cccc(OC(F)(F)F)c1 | 2.4 µM |  | 
12 | 0.026 µM | 12.2 µM | O=C(Nc1cccc(Oc2ccnc3[nH]c(=O)[nH]c23)c1)Nc1cc(C(F)(F)F)ccc1F | 1.6 µM |  | 
13 | 0.005 µM | 6.48 µM | O=C(Nc1cccc(Oc2ccnc3[nH]c(=O)[nH]c23)c1)c1cccc(SC(F)(F)F)c1 | 5.1 µM |  | 
